This is a sample that favours compounds with a hit; in the whole collection about 2.4% have one here.
HKDC1 inhibitor: HKDC1 (human) hexokinase inhibition. Q2TB90. inhibition, % at 20 µM. AID 493160. 340,000 tested, 0.16% active. recombinant HKDC1, G6PDH/diaphorase resazurin coupled fluorescence;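 active = inhibition above about 35% when tested at 20 µM, limit read from the data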;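 note: plate controls were DMSO wells with enzyme for no effect and DMSO wells lacking enzyme for full effect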
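Assay system – recombinant HKDC1 (HK5) hexokinase enzyme, produced in-house · Input – HKDC1 at 5 µg/mL · Reagent – glucose plus 1 mM ATP as hexokinase substrates · Timing – 90 min reaction incubation at room temperature, dark · Measured by – G6PDH/diaphorase-coupled fluorescence, 1 mM NADP, 100 µM resazurin, 525/613 nm · Benchmarks – DMSO-enzyme wells negative, buffer-substituted wells positive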
UBC9 SUMO inh: blocks human SUMOylation mediated by UBC9 | inhibition, % at 35 µM | P63279 | 290,000 tested, 0.36% active | HTRF SUMOylation assay, SAE1/SAE2 + UBC9, in vitro; in the data active = inhibition above about 50%, passing the limit was not always enough
Target sequence (P63279 whole entry, looked up): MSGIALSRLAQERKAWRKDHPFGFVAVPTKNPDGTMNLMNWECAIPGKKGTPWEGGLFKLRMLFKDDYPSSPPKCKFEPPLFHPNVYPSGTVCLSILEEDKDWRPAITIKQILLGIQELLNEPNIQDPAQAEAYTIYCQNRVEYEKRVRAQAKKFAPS
PfM18AAP inh: blocks P. falciparum M18 aspartyl aminopeptidase. recombinant PfM18AAP, H-Glu-NHMec fluorogenic cleavage. inhibition, % at 7.35 µM. 290,000 tested, 1.2% active;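 active = inhibition above the campaign mean inhibition over all tested compounds plus 3 SD, cut at about 28% in these data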;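 note: 0% = plate median of test compound wells and 100% = 2 mM ZnCl2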
A3A deaminase: blocks human APOBEC3A ssDNA deamination. P31941. recombinant A3A, FAM/TAMRA ssDNA deamination fluorescence. inhibition, % at 20 µM. 330,000 tested, 0.41% active;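 active = at least 40% inhibition at 20 µM here, with at most 30% in a related deaminase screen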;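 note: plate controls were A3A with DMSO for no effect and wells lacking A3A enzyme for full effect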
Target sequence (P31941 whole entry, looked up): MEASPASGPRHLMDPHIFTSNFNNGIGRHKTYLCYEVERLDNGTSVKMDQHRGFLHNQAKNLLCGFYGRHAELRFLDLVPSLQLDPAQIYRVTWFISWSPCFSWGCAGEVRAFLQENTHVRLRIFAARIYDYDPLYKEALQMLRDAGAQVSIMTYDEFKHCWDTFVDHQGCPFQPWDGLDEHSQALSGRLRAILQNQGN
PfGluPho inh: PfG6PD (Plasmodium falciparum) enzyme inhibition. PfGluPho enzyme, NADPH resazurin-diaphorase fluorescence. inhibition, % at 20 µM. 350,000 tested, 0.78% active;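 active = inhibition reaching at least a set limit at 20 µM in the primary screen, cut at about 59% in these data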;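 note: 0% = DMSO wells with substrate and 100% = DMSO wells lacking glucose-6-phosphate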
A3G deaminase: APOBEC3G (human) deaminase inhibition; Q9HC16; 330,000 tested, 0.28% active; AID 493012; inhibition, % at 20 µM; recombinant A3G, ssDNA deamination FAM/TAMRA fluorescence;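 active = inhibition of at least 40% at 20 µM, with no more than 30% in the related APOBEC3A deaminase screen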;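 note: plate controls were DMSO wells with A3G for no effect and wells lacking A3G enzyme for full effect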
A3A conf: APOBEC3A (human) deaminase inhibition, confirmed; shares compounds with A3A deaminase; recombinant A3A, ssDNA deaminase UDG fluorescence assay; inhibition, % at 20 µM; 1,400 tested, 63% active;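 active = inhibition reaching a set limit, 80% of the first screen's cutoff, at 20 µM in any replicate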;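 note: plate controls were DMSO wells with A3A for no effect and wells lacking A3A enzyme for full effect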
UDG ctr A3A: inhibits UDG, flagging false APOBEC3A inhibitors. AID 504714. inhibition, % at 20 µM. 1,000 tested, under 10 active. shares compounds with A3A deaminase. UDG counterscreen, FAM/TAMRA uracil oligo fluorescence; call rule not given here
* hit, by the source's call; nt = no result given.

SMILES | HKDC1 inhibitor | UBC9 SUMO inh | PfM18AAP inh | A3A deaminase | PfGluPho inh | A3G deaminase | A3A conf | UDG ctr A3A
CN(CC(=O)N1CCN(Cc2ccccc2)CC1)C(=O)Cc1ccc(Cl)c(Cl)c1 | 7.3 | nt | nt | 50.1* | -20.6 | 1.1 | 34.3* | -3.4
CC(C)C(NC(=O)c1ccc2c(c1)OCO2)C(=O)N/N=C\c1ccco1 (stereo not given) | -3.1 | -19.8 | -1.9 | 47.6* | -5.9 | 13.8 | 52.2* | -1.7
O=C(CSc1ncccn1)N1CCN(C(c2ccccc2)c2ccccc2)CC1 | 3.4 | 10.6 | -4.3 | 47.3* | -7.0 | 8.0 | 69.9* | -2.0
C=CCn1cccc(C(=O)Nc2ccc(OC)c(Cl)c2)c1=O | 0.4 | -1.4 | 17.8 | 47.5* | 8.6 | -8.9 | -10.1 | 5.7
COCCCNC(=O)c1ccccc1N(Cc1ccccc1)S(=O)(=O)c1ccccc1 | -6.2 | 9.7 | -1.0 | 54.6* | 8.2 | 7.8 | 2.7 | nt
Oc1[nH]c2ccccc2c1N=Nc1c(F)c(F)c(C(F)(F)F)c(F)c1F | -2.1 | -5.5 | -5.0 | 4.1 | 3.3 | 3.0 | nt | nt
N#C/C(=C\c1ccccc1)C(=O)Nc1cccnc1 | -1.8 | -7.5 | 1.5 | -2.7 | -10.4 | -7.0 | nt | nt
Cc1ccc(NCc2ccccc2OCc2ccccc2F)cc1 | 2.8 | -16.4 | 1.8 | -2.6 | 23.2 | -4.7 | nt | nt
O=C(Nc1ccccc1N1CCOCC1)C1(c2ccc(Cl)cc2)CCC1 | -0.4 | -5.0 | -2.9 | 3.2 | -0.6 | -7.4 | nt | nt
NNc1nc(C(F)(F)F)nc2ccccc12 | -9.2 | 6.9 | 4.4 | -0.7 | -4.3 | -5.4 | nt | nt
CCCCOc1ccc(NC(=O)CCSc2nccn2C)cc1 | -3.6 | -5.5 | 7.2 | 41.8* | 32.4 | 16.3 | 0.7 | nt
CC(C)c1ccc(N(CC(=O)NN=C2CCN(C)CC2)S(=O)(=O)c2ccccc2)cc1 | -10.5 | -6.4 | 7.0 | 64.6* | 18.3 | -4.0 | 3.0 | 6.5
CC(=O)NNS(=O)(=O)c1ccccc1[N+](=O)[O-] | -8.4 | 5.5 | -5.6 | 47.1* | -11.0 | -2.5 | 1.3 | -3.3
O=C(O)c1cc(C2CC2)nn1-c1ccccc1 | -3.5 | 24.0 | 9.6 | -4.8 | 11.6 | -6.7 | nt | nt
Cc1nnc(NC(=O)C(C)Sc2nncn2C)s1 (stereo not given) | -5.7 | -1.4 | -0.3 | 68.8* | -0.1 | -2.9 | -7.8 | -3.3
O=C(O)c1ccc2c3c(cccc13)C(=O)N(c1ccccc1)C2=O | 0.5 | 11.7 | -10.3 | 63.2* | 0.9 | 26.0 | 55.3* | -3.0
O=C(/C=C(\c1ccccc1)n1cncn1)c1ccccc1 | -7.4 | 2.8 | 22.9 | 2.2 | -2.4 | 0.9 | nt | nt
Cc1ccc(Cl)cc1N1CCN(c2cccc[n+]2C)CC1 | -3.5 | 6.1 | -14.3 | 46.5* | -14.8 | 24.4 | 25.6 | nt
O=C(c1c(F)cccc1F)N1CCCC(c2nc(-c3ccc(Cl)cc3)no2)C1 (stereo not given) | 6.5 | 10.0 | 1.5 | -5.6 | 16.2 | -4.4 | nt | nt
CCOC(=O)Nc1ccc2c(c1)N(C(=O)CCN1CCN3CCCC3C1)c1ccccc1CC2 (stereo not given) | -13.4 | 8.4 | 9.2 | -4.1 | 9.1 | -3.1 | nt | nt
NS(=O)(=O)c1cc(C(=O)OCC(=O)Nc2ccc3[nH]c(=O)[nH]c3c2)ccc1Cl | 3.7 | nt | nt | 49.6* | 3.8 | 2.1 | 44.2* | -2.9
O=C(COc1ccccc1F)NCCc1ccc2c(c1)OCCO2 | -3.2 | nt | nt | -3.7 | 0.5 | -8.4 | nt | nt
CCOC(=O)CN1C(=O)S/C(=C\c2ccc(-c3ccc(C(=O)O)c(Cl)c3)o2)C1=O | 7.6 | 15.1 | 7.4 | 57.9* | -4.4 | 16.1 | 39.5* | -12.0
CCOc1cc(C2C3=C(CC(C)(C)CC3=O)N(CCOC)C3=C2C(=O)CC(C)(C)C3)ccc1OC | -4.3 | 3.1 | 4.9 | 48.6* | -3.9 | 7.1 | 26.3 | nt
